Only some compounds are listed: those with a hit (about 6.3% of all), similar ones and a draw of the others.
SF1 activator: activators of human SF-1, primary screen, cell-based, CHO-K1, Gal4-SF-1 LBD, luciferase luminescence; Steroidogenic factor 1 (Homo sapiens), Q13285; CHO-K1 Gal4-SF-1 LBD luciferase reporter; % increase over DMSO SF-1-specific signal; activation, % at 10 µM; 65,000 tested, 1.9% active;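 active = activation above the mean activation of all tested compounds plus 3 SD, cut at about 50% in these data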
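Assay system: CHO-K1 cells co-transfected with Gal4 DBD–human SF-1 LBD, 5xGal4 luciferase reporter; doses: 10 µM only; incubation: 20 h compound exposure at 37 °C after 1 h cell settling; signal: luciferase light emission; evaluation: percent activation versus DMSO; repeats: one test per compound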
MT1-MMP txn act: MT1-MMP promoter reporter activation – cell-based, luciferase luminescence, primary screen. activation factor at 10 µM. HT1080 MT1-MMP promoter luciferase reporter, overnight; stronger effect = higher value. AID 750, 2007. 86,000 tested, 0.16% active;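 active = activation factor of at least 2 for MT1-MMP transcription at 10 µM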
RORA act: activators of orphan receptor RORA, primary screen, cell-based, luminescence; Nuclear receptor ROR-alpha (Homo sapiens), P35398; CHO-K1 Gal4-RORA LBD luciferase reporter; percent increase over mock-subtracted basal signal; activation, % at 10 µM; 65,000 tested, 1.5% active; AID 560, 2006;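 active = activation above the mean of all tested compounds plus 3 SD, cut at about 49% in these data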;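 also: 0% = DMSO-treated RORA cells and 100% = added signal equal to DMSO minus mock-transfected cells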
M1 antag: antagonists of rat M1 muscarinic receptor; Muscarinic acetylcholine receptor M1 (Rattus norvegicus), P08482; CHO-M1 cells, Fluo-4 calcium, ACh EC80 antagonist mode; stronger effect = lower value; B-score at 10 µM; 64,000 tested, 3.4% active;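 active = calcium fluorescence response, raw or row-and-column corrected B-score, differing from the plate sample mean either way at a set confidence level, mostly lower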
M1 ag: M1 muscarinic receptor agonists, primary screen, CHO-M1 cells, Fluo-4 calcium, agonist mode; AID 626, 2007; 64,000 tested, 3% active; Muscarinic acetylcholine receptor M1; B-score at 10 µM; Fluo-4 calcium fluorescence; stronger effect = higher value;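 active = fluorescence rise, raw or as B-score row- and column-corrected plate score, outside the 99.7% band of its plate's samples, either direction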
M1 agonist conf: rat M1 muscarinic receptor agonists, confirmation, CHO-M1 cells, Fluo-4 calcium, duplicate retest; shares compounds with M1 ag; Fluo-4 calcium fluorescence, agonist mode; actives lie on both sides; 1,700 tested, 19% active; AID 1488, 2009; fluorescence change (max-min) at 10 µM;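 active = fluorescence change differs from the solvent-only DMSO control mean at a set confidence level in both duplicate runs; inconclusive = differs from solvent-only control mean in just one of two runs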;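 also: an EC20 dose of acetylcholine follows compound addition during the same imaging run; raw fluorescence intensity difference in instrument units with no normalization to controls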
M4 agonist ctr: agonist activity at rat M4 receptor, confirmation, counter-screen for M1 allosteric modulator project, cell-based, agonist mode; 1,700 tested, 9% active; CHO M4/Gqi5 cells, Fluo-4 calcium fluorescence; actives lie on both sides; AID 1741, 2009; fluorescence change (max-min) at 10 µM; shares compounds with M1 ag;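 active = fluorescence change differing from the plate's solvent-only control wells at 99.7% confidence in both duplicates, whether higher or lower; inconclusive = differs from solvent controls in only one of two duplicates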
Target sequence (P08485 whole entry, looked up): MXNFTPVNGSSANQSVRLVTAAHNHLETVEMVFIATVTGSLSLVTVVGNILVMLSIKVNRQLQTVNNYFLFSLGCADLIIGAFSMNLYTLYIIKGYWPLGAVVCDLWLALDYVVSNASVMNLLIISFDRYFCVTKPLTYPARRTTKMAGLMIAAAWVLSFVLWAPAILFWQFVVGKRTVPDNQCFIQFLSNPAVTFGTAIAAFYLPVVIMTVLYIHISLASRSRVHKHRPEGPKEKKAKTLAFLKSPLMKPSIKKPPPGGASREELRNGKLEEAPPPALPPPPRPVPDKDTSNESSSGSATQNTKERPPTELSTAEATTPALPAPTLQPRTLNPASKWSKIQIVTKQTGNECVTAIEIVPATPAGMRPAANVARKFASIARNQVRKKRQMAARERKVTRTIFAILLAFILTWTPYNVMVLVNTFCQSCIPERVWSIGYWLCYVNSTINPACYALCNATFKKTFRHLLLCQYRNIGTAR
Active calls of the source: *; ? = inconclusive; / = no result given.

SMILES | SF1 activator | MT1-MMP txn act | RORA act | M1 antag | M1 ag | M1 agonist conf | M4 agonist ctr
COc1ccccc1C1C=C(c2ccc(Cl)cc2)Nc2nc(NS(C)(=O)=O)nn21 (configuration not stated) | -17 | 1.1 | -6 | 1 | 54* | 88* | 62
CC(=O)c1cccc(NC(=O)C2CCCN(S(=O)(=O)c3cccc4cccnc34)C2)c1 (configuration not stated) | 13 | 1.1 | 6 | -0.016 | 6.6* | -26* | ?
O=C(Nc1cccc(Cl)c1)Nc1nccs1 | 32 | 1.8 | 72* | -1.2 | 3.5* | -11 | ?
COc1ccc(-c2cc(C(F)(F)F)n3nc(C(=O)Nc4cc(C)on4)cc3n2)cc1OC | -1 | 1.3 | -1 | -0.43 | 24* | 179* | 53
CC1CCCN(c2nc3nonc3nc2N2CCCC(C)C2)C1 (configuration not stated) | / | 1.2 | / | / | / | / | /
CCc1nnc(N2CCN(c3ncnc4c3oc3ccccc34)CC2)s1 | -12 | 1.2 | -2 | -4* | 9.9* | 1.8 | -49
CN(C)c1nc(SCCOC(=O)Nc2ccccc2)nc(N(C)C)n1 | 4 | 1.2 | -3 | -0.83 | -0.19 | / | /
c1ccc(Nc2nc(-c3cccs3)cs2)nc1 | 49 | 0.8 | 4 | -0.00082 | 0.079 | / | /
Cc1ccc(C(=O)C(C(=O)/C=C/c2ccccc2)=C2SCCCS2)cc1 | / | 0.8 | / | / | / | / | /
CCn1c(=O)n(CC)c2cc(S(=O)(=O)N3CCc4ccccc43)ccc21 | -2 | 0.8 | -3 | 0.42 | 2.6* | -6.5 | -35
COC(=O)c1cc(-c2ccccc2)sc1N | / | 1.1 | / | / | / | / | /
COc1ccc(CCNC(=O)c2c(C)noc2C)cc1 | / | 0.9 | / | / | / | / | /
CC1CCCC(C)N1c1nnc(N)s1 (configuration not stated) | -12 | 1.2 | -7 | -0.092 | -0.14 | / | /
CCOC(=O)N1CCN(Cc2nc(-c3ccc(C)cc3)no2)CC1 | 1 | 1.2 | 1 | 0.99 | 2.5* | -4.9 | -11
CC(=O)c1c(C)nn(CC(O)Cn2c3c(c4cc(C)ccc42)CCCC3=O)c1C (configuration not stated) | 20 | 1 | -8 | 0.39 | 5.2* | -42* | -82
Cc1cccc(/N=C/c2c(O)n(-c3cc(Cl)ccc3N3CCOCC3)c(=O)c3ccccc23)n1 | 16 | 1 | 18 | 0.54 | 0.0073 | / | /
O=C(CCS(=O)(=O)c1cccc2nsnc12)N1CCN(C(=O)c2ccco2)CC1 | 8 | 1.1 | -9 | -2 | 0.83 | / | /
CC(C)n1c(SCC(=O)N2CCCc3ccccc32)nc2c1c(=O)n(C)c(=O)n2C | -5 | 1 | -2 | 0.32 | 0.65 | / | /
CCC(CC)C(=O)NCCc1cc2cc(C)c(C)cc2[nH]c1=O | 8 | 1.1 | -9 | 1 | 0.48 | / | /
COc1ccc(C)cc1NC(=O)CSc1nnc(-c2ccc(Br)cc2)o1 | -1 | 1.1 | 8 | 0.62 | -0.5 | / | /
CCOc1ccc(C2C(C#N)=C(N)N3C(=C2C#N)Sc2ccccc23)cc1 (configuration not stated) | 18 | 1.2 | 25 | -0.44 | 9.9* | ? | ?
O=C(Nc1ccc(Cl)cc1)NC1CCCCC1Cc1ccco1 (configuration not stated) | / | 1.2 | / | / | / | / | /
CCOC(=O)CN(C(=O)CSc1nnc(-c2ccncc2)n1CCCOC)c1ccccc1 | / | 1.2 | / | / | / | / | /
CCN1C(=O)/C(=C\N2CCCc3ccccc32)SC1=S | -18 | 1.3 | -7 | 1.4 | -0.21 | / | /
CCOC(=O)/C(=N\Nc1ccc(OC)cc1)c1csc(Nc2ccccc2)n1 | / | 1.4 | / | / | / | / | /
SMILES | SF1 activator | MT1-MMP txn act | RORA act | M1 antag | M1 ag | M1 agonist conf | M4 agonist ctr
COc1ccc(NC(=O)CNS(=O)(=O)c2ccc3nc(C)sc3c2)c(OC)c1 | 11 | 1.2 | 11 | 0.98 | -0.17 | / | /
COc1ccc(CNc2nc3nc(-c4ccccc4)cc(=O)n3[nH]2)cc1OC | -1 | 1.1 | -17 | 0.62 | -0.48 | / | /
Cn1c(=O)c2c(SCC(=O)c3ccccc3)nc(C3CC3)nc2n(C)c1=O | -13 | 1 | -19 | -1 | 2.7* | -13 | -44
O=C(COC(=O)c1cccc(NC(=O)c2ccco2)c1)c1ccc(Br)cc1 | 6 | 1.5 | 18 | 0.029 | -0.4 | / | /
CN(CCCC(=O)Nc1ccncc1)S(=O)(=O)c1ccc(Cl)cc1 | 1 | 0.9 | -19 | -0.21 | 4.1* | 5.1 | -25
COc1ccc2c(=O)c(C(=O)NCCc3ccc(OC)c(OC)c3)c[nH]c2c1 | -1 | 1.2 | 4 | -0.92 | 4.9* | ? | ?
CC(C)c1nc2oc3c(NCC4CCCO4)ncnc3c2c2c1COC(C)(C)C2 (configuration not stated) | -3 | 1.1 | -11 | -0.059 | 4.5* | -26 | -42
O=CN1Cc2[nH]c3ccccc3c2N(c2ccc(Cl)cc2)C1=O | 0 | 1.1 | -9 | -0.046 | 4.8* | 16 | -20
COc1ccc(-n2c(C)nc3c(cnn3-c3ccc(Cl)cc3)c2=O)cc1 | -8 | 1.1 | -41 | -0.7 | 4.1* | -9.6 | -53
CCOc1nc(-c2ccccc2)ccc1-c1noc(COC)n1 | -5 | 1 | 3 | 1 | -0.00065 | / | /
Cc1nn(-c2ccc(C(F)(F)F)cn2)c(C)c1Oc1ccccc1O | / | 1.2 | / | / | / | / | /
COc1ccccc1NC(=O)CC1C(=O)NCCN1C(=O)Nc1ccc(Cl)c(Cl)c1 (configuration not stated) | -8 | 1 | 8 | -0.28 | -2.1* | ? | ?
COc1ccc(S(=O)(=O)Nc2cc(C)c(O)cc2C(C)C)cc1 | -6 | 1.1 | -3 | 0.35 | 4.7* | -11 | -48
O=C(Nc1nnc(CCN2CCCCC2)s1)C1CCCCC1 | -2 | 1.1 | -15 | -1.7 | 2.7* | ? | -76
CCC(Sc1nc2sc(C(=O)OC)c(C)c2c(=O)n1N)C(=O)NCC1CCCO1 (configuration not stated) | 6 | 1.2 | -15 | -0.0098 | 0.28 | / | /
O=C(Nc1nc(-c2ccccn2)cs1)c1ccc(Cl)s1 | -95 | / | -65 | -1.2 | 0.55 | / | /
Cc1cccc(-n2ncc3c(NCc4ccccn4)ncnc32)c1 | 24 | 1.3 | 29 | 0.11 | -0.17 | / | /
Cc1cccc(N2CCN(C(=O)c3cc4c(=O)n(C)c5ccccc5c4n3C)CC2C)c1 (configuration not stated) | 0 | 1.2 | 17 | -0.023 | 5.5* | -4.4 | -21
CCOC(=O)c1ccc(-n2c(C)nc3c(cnn3-c3ccc(Cl)cc3)c2=O)cc1 | / | 1 | / | / | / | / | /
CCOC(=O)Cn1c(=N)n(Cc2ccccc2)c2ccccc21 | 1 | 1 | -3 | -0.35 | 0.41 | / | /

Source: PubChem BioAssay (several laboratories)
